The source of these data is ChEMBL document CHEMBL1132915.

The target of data set [1] is Xaa-Pro dipeptidase (Alteromonas sp.) (UniProt Q44238). The data set is described as follows: Kinetic constant Kcat from initial velocity assay against Organophosphorus acid anhydrolase from Alteromonas sp. JD6.5. The procedure, abridged: (§1)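 Recombinant OPAA expressed in E. coli XL1 (plasmid pTCJS4), then ammonium sulfate and Q-Sepharose purification. Continuous plate assay at 25 °C with 1 μg enzyme in 50 mM bis-Tris propane pH 8.5, 100 mM NaCl, 0.1 mM MnCl2. Phenyl-containing and diisopropyl substrates had 5% methanol, diphenyl substrate 20%. p-Nitrophenol release was read at 400 nm (ε 17,000 M⁻¹ cm⁻¹). Rates were fitted to v = kcat·E·A/(Km + A).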
Sequence of Xaa-Pro dipeptidase (Alteromonas sp.) (UniProt Q44238) (Q44238 whole entry, looked up): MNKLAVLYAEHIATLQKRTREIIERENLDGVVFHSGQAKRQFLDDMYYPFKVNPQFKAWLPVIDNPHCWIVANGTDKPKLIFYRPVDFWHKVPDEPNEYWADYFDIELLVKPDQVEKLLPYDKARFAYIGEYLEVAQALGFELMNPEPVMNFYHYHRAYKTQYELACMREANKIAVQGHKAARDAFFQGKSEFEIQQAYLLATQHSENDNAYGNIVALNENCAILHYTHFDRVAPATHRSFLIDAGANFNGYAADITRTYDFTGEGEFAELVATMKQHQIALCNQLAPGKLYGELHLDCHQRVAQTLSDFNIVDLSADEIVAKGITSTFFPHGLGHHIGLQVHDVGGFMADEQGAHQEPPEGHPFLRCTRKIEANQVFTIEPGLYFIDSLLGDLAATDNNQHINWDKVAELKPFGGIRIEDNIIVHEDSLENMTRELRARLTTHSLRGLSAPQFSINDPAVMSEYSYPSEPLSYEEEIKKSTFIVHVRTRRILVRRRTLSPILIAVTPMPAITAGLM

The target is the same in data set [2]. The data set is described as follows: Ratio of kinetic constant Kcat to Km from initial velocity assay against OPAA from Alteromonas sp. JD6.5. The procedure, abridged:
as §1

Data set [3] shares this target. The experiment in a line: Ratio of kinetic constant K1 to K2 from progress curves against OPAA from Alteromonas sp. JD6.5. The procedure, abridged: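 Time-course assays at 25 °C in a cuvette spectrophotometer, started by adding enzyme to 3.0 mL of 50 mM bis-Tris propane pH 8.5, 100 mM NaCl, 0.1 mM MnCl2, without methanol. Complete hydrolysis was followed at 400 nm. Traces were fitted to single or double exponential equations to give rate constants for the two enantiomers, and their ratio was taken.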

Data set [4] has the same target. The experiment in a line: Ratio of kinetic constant Kcat to Km Sp and Kcat to Km Rp from initial velocity assay against OPAA from Alteromonas sp. JD6.5. The procedure, abridged:
as §1

The subject of data set [5] is CC(C)O[P@@](=O)(Oc1ccccc1)Oc1ccc([N+](=O)[O-])cc1. The experiment in a line: (§2) Kinetic constant Km from initial velocity assay against Organophosphorus acid anhydrolase from Alteromonas sp. JD6.5. The procedure, abridged: as §1
The test system of data set [6] is CC(C)O[P@](=O)(Oc1ccccc1)Oc1ccc([N+](=O)[O-])cc1. The description is as §2. The procedure, abridged: as §1
Data set [7] deals with CCOP(=O)(OCC)Oc1ccc([N+](=O)[O-])cc1. The description is as §2. The procedure, abridged: as §1
The test system of data set [8] is CCO[P@@](=O)(OC)Oc1ccc([N+](=O)[O-])cc1. The data set is described as §2. The procedure, abridged:
as §1

The test system of data set [9] is CCO[P@@](=O)(Oc1ccccc1)Oc1ccc([N+](=O)[O-])cc1. The description is as §2. The procedure, abridged: as §1
For data set [10], the system named is CCO[P@](=O)(OC)Oc1ccc([N+](=O)[O-])cc1. Described as §2. The procedure, abridged: as §1
Data set [11] relates to CCO[P@](=O)(Oc1ccccc1)Oc1ccc([N+](=O)[O-])cc1. Described as §2. The procedure, abridged: as §1
For data set [12], the system named is COP(=O)(OC)Oc1ccc([N+](=O)[O-])cc1. The data set is described as §2. The procedure, abridged:
as §1

Data set [13] concerns CO[P@@](=O)(Oc1ccc([N+](=O)[O-])cc1)OC(C)C. The description is as §2. The procedure, abridged:
as §1

Data set [14] has as its system CO[P@@](=O)(Oc1ccccc1)Oc1ccc([N+](=O)[O-])cc1. Described as §2. The procedure, abridged:
as §1

Data set [15] relates to CO[P@](=O)(Oc1ccc([N+](=O)[O-])cc1)OC(C)C. The description is as §2. The procedure, abridged:
as §1

Data set [16] concerns CO[P@](=O)(Oc1ccccc1)Oc1ccc([N+](=O)[O-])cc1. The description is as §2. The procedure, abridged: as §1
The subject of data set [17] is O=[N+]([O-])c1ccc(OP(=O)(Oc2ccccc2)Oc2ccccc2)cc1. The data set is described as §2. The procedure, abridged: as §1
Data set [18] addresses Xaa-Pro dipeptidase (Alteromonas sp.) (UniProt Q44238). The experiment in a line: Kinetic constant Kcat from initial velocity assay (at 7.6 mM substrate) against Organophosphorus acid anhydrolase from Alteromonas sp. JD6.5. The procedure, abridged: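 Initial-rate assay at a single substrate concentration of 7.6 mM. Used 1 μg purified recombinant OPAA (E. coli XL1/pTCJS4) at 25 °C in 50 mM bis-Tris propane pH 8.5, 100 mM NaCl, 0.1 mM MnCl2, with methanol cosolvent as needed. Hydrolysis was followed at 400 nm as p-nitrophenol (ε 17,000 M⁻¹ cm⁻¹).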

Data set [19] has the same target. The data set is described as follows: Ratio of kinetic constant Kcat to Km by linear fit to data against OPAA from Alteromonas sp. JD6.5. The procedure, abridged: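 kcat/Km was taken from a linear fit to initial-rate data. Continuous 400 nm p-nitrophenol assay at 25 °C with 1 μg recombinant OPAA (E. coli XL1/pTCJS4). Buffer was 50 mM bis-Tris propane pH 8.5, 100 mM NaCl, 0.1 mM MnCl2, plus 5–20% methanol depending on substrate.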

Take `CO[P@@](=O)(Oc1ccccc1)Oc1ccc([N+](=O)[O-])cc1`: in data set [1], the k cat turned out to be 40 s⁻¹. Also, the k cat/Km in data set [2] worked out at 9990 M⁻¹ s⁻¹.

Regarding `CO[P@](=O)(Oc1ccccc1)Oc1ccc([N+](=O)[O-])cc1`, the k cat in data set [1] is 1.8 s⁻¹. The Ratio in data set [3] was found to be 14.5; in data set [4], 4. The k cat/Km in data set [2] is 2340 M⁻¹ s⁻¹.

The compound `COP(=O)(OC)Oc1ccc([N+](=O)[O-])cc1` returned a k cat in data set [1] of 1.4 s⁻¹. The k cat/Km in data set [2] is 140 M⁻¹ s⁻¹.

As for `CCO[P@@](=O)(Oc1ccccc1)Oc1ccc([N+](=O)[O-])cc1`, the k cat in data set [1] came out at 0.7 s⁻¹. Moreover, the k cat/Km in [2] was determined as 360 M⁻¹ s⁻¹.

The compound `CCO[P@](=O)(Oc1ccccc1)Oc1ccc([N+](=O)[O-])cc1` registered a k cat in data set [1] of 0.2 s⁻¹. Also, the values for the Ratio in data set [3] and in data set [4] were 2.8 and under 3, respectively. In addition, the k cat/Km in [2] was found to be 300 M⁻¹ s⁻¹.

As usually defined, the Km is the substrate concentration at which the rate is half of its maximum. For the compound “Xaa-Pro dipeptidase (Alteromonas sp.) (from UniProt Q44238)”, the Km was 1.3 mM in data set [5]; 0.3 mM in data set [6]; over 7.6 mM in [7]; 8.3 mM in data set [8]; 2 mM in data set [9]; 14 mM in data set [10]. Besides, the Km in data set [11] turned out to be 0.6 mM; in [12], 9.5 mM; in data set [13], 19 mM; in data set [14], 4 mM; in data set [15] it was 12 mM; in data set [16], 0.8 mM. For the same compound, the Km in data set [17] was found to be 0.2 mM.

The compound `CCO[P@](=O)(OC)Oc1ccc([N+](=O)[O-])cc1` displayed a k cat in data set [1] of 47 s⁻¹. Also, the k cat/Km in data set [2] was found to be 3250 M⁻¹ s⁻¹.

In turn, `CC(C)O[P@](=O)(Oc1ccccc1)Oc1ccc([N+](=O)[O-])cc1` showed a k cat in [1] of 0.1 s⁻¹. Also, the Ratio in [3] is 3.5; in [4], under 3. For the same compound, in data set [2], the k cat/Km came out at 240 M⁻¹ s⁻¹.

As for `CO[P@@](=O)(Oc1ccc([N+](=O)[O-])cc1)OC(C)C`, the k cat in data set [1] worked out at 3.6 s⁻¹. The values for the Ratio in [3] and in data set [4] were 100 and 23, respectively. The k cat/Km in data set [2] was 190 M⁻¹ s⁻¹.

In turn, `O=[N+]([O-])c1ccc(OP(=O)(Oc2ccccc2)Oc2ccccc2)cc1` yielded a k cat in [1] of 0.1 s⁻¹. Moreover, the k cat/Km in data set [2] worked out at 530 M⁻¹ s⁻¹.

For `CC(C)O[P@@](=O)(Oc1ccccc1)Oc1ccc([N+](=O)[O-])cc1`, the k cat in data set [1] worked out at 0.2 s⁻¹. Besides, in data set [2], the k cat/Km amounted to 150 M⁻¹ s⁻¹.

In [1], `CCO[P@@](=O)(OC)Oc1ccc([N+](=O)[O-])cc1` showed a k cat of 0.8 s⁻¹. Moreover, the values for the Ratio in [3] and in data set [4] were 112 and 36, respectively. Further, the k cat/Km in [2] came out at 90 M⁻¹ s⁻¹.

`CCOP(=O)(OCC)Oc1ccc([N+](=O)[O-])cc1` gave a k cat in [18] of 1.8 s⁻¹. In addition, in data set [19], the k cat/Km amounted to 280 M⁻¹ s⁻¹.

With `CO[P@](=O)(Oc1ccc([N+](=O)[O-])cc1)OC(C)C`, the k cat in [1] was found to be 54 s⁻¹. Besides, the k cat/Km in data set [2] was 4510 M⁻¹ s⁻¹.
